Article PMC4183726 (Journal of biomolecular screening, 2014)
Structures can show the parent of a compound that is named as a salt. Where two headings read alike, the source gives them in different places.

Experiments:
[1] = molecular target: T1, MBD2-MBD (Homo sapiens, UniProt Q9UBB5); experiment: TR-FRET dose-response; assay type: binding; settings: for dose-response for inhibition of MBD2-MBD binding to methylated DNA (in words): TR-FRET, dose range tested up to 20 µM
[2] = molecular target: SP-1 (Homo sapiens, UniProt P08047); experiment: TR-FRET counter screen with transcription factor SP-1 binding to DNA; settings: for inhibition of SP-1 binding to DNA (in words): TR-FRET counter screen, dose response
[3] = molecular target: T1, MBD2-MBD; experiment: TR-FRET binding curves of MBD2-MBD to methylated and unmethylated DNA; settings: read-out: EC50 of MBD2-MBD binding to DNA; TR-FRET assay
Procedure, shortened: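 His-tagged MBD2-MBD (25nM; E. coli-expressed, Ni-NTA and gel-filtration purified) in the FP binding buffer. FAM-labelled methylated or unmethylated hairpin oligo added as a dilution series, with 5 nM Tb-anti-His antibody. 1 h at 4°C with shaking. Ex 332 nm; emission 485 and 515 nm read after a 50 µsec delay over 400 µsec. No-protein 515/485 ratio subtracted; plotted against total DNA concentration and curve-fitted.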

[4] = molecular target: T1, MBD2-MBD; settings: read-out: EC50 of MBD2-MBD binding to DNA; FP assay
Procedure, shortened: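 His-tagged MBD2-MBD expressed in E. coli BL21 DE3 and purified by Ni-NTA and gel filtration. Protein dilution series in 10 mM Tris-HCl pH 7.4, 125 mM NaCl, 4% glycerol, 1 mM MgCl2, 0.5 mM EDTA, 0.5 mM DTT, 0.2% Tween-20. Added 10nM FAM-labelled hairpin oligo (CpG-methylated or unmethylated; annealed at 95°C, then ice). 1 h at 4°C with shaking, quadruplicate. Ex 470/em 525 nm; anisotropy plotted against protein concentration and curve-fitted.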

[5] = molecular target: MBD2-MBD (UniProt Q9UBB5 145-213); experiment: fluorescence polarization
Chain of MBD2-MBD (UniProt Q9UBB5 145-213) (Q9UBB5 145-213): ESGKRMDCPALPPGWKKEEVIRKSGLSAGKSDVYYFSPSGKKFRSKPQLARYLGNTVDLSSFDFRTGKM

Chain of SP-1 (P08047 whole entry): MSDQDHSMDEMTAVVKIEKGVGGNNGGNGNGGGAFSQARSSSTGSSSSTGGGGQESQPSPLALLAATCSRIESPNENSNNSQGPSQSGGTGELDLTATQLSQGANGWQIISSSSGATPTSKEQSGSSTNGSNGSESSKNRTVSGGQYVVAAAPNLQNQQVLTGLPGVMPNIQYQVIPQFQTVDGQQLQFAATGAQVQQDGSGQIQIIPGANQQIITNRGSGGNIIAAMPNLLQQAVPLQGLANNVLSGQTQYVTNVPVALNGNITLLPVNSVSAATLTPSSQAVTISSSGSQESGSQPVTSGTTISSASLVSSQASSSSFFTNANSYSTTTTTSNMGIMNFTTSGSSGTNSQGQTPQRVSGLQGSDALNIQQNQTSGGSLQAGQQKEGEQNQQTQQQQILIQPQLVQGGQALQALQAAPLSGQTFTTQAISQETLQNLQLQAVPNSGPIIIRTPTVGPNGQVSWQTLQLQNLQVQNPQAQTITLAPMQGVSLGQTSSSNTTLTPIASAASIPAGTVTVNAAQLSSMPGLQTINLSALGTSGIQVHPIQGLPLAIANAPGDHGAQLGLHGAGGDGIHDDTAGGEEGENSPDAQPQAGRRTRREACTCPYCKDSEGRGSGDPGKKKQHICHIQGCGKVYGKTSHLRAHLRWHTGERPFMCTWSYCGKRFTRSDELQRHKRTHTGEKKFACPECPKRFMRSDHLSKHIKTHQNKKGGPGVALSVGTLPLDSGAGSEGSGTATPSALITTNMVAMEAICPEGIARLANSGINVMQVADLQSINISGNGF
T1 sequence (Q9UBB5 145-213 limits assumed): as the sequence (Q9UBB5 145-213) above

## O=C(O)C1=CC(=C(c2ccc(O)c(C(=O)O)c2)c2ccc(O)c(C(=O)O)c2)C=CC1=O [Aurintricarboxylic acid]
[1]
  IC50: 2.7 nM
  dose-response for inhibition of MBD2-MBD binding to methylated DNA (in words): showed a sigmoidal dose-response
[2]
  inhibition of SP-1 binding to DNA (in words): prevented binding of SP1 to DNA with similar potency

## N[C@H](C(=O)O)[C@H]1C[C@@H]1C(=O)O [(2S,1S,2S)-2-(carboxycyclopropyl)glycine]
[1]
  dose-response for inhibition of MBD2-MBD binding to methylated DNA (in words): failed to show appreciable inhibition

## NC(Cc1cc(O)c(O)cc1O)C(=O)O (racemic) [6-Hydroxy-DL-DOPA]
[1]
  dose-response for inhibition of MBD2-MBD binding to methylated DNA (in words): failed to show appreciable inhibition

## O=C1c2c(O)ccc(O)c2C(=O)c2c(NCCNCCO)ccc(NCCNCCO)c21 [Mitoxantrone]
[1]
  IC50: 94 nM
  dose-response for inhibition of MBD2-MBD binding to methylated DNA (in words): showed a sigmoidal dose-response
[2]
  IC50: 314 nM
  inhibition of SP-1 binding to DNA (in words): prevented binding of SP1 to DNA with similar potency

## CC(=O)[C@]1(O)Cc2c(O)c3c(c(O)c2[C@@H](O[C@H]2C[C@H](N)[C@H](O)[C@H](C)O2)C1)C(=O)c1ccccc1C3=O [Idarubicin]
[1]
  IC50: 196 nM
  dose-response for inhibition of MBD2-MBD binding to methylated DNA (in words): showed a sigmoidal dose-response
[2]
  IC50: 580 nM
  inhibition of SP-1 binding to DNA (in words): prevented binding of SP1 to DNA with similar potency

## CCN(CC)CCOCCOC(=O)C1(c2ccccc2)CCCC1 [Carbetapentane citrate]
[1]
  dose-response for inhibition of MBD2-MBD binding to methylated DNA (in words): failed to show appreciable inhibition

## CN(N=O)c1ccc(O)c(O)c1 [Me-3,4-dephostatin]
[1]
  dose-response for inhibition of MBD2-MBD binding to methylated DNA (in words): failed to show appreciable inhibition

## unmethylated DNA: FAM-labeled hairpin oligonucleotide 5′-ATGCTCGTAGCACTTTTGTGCTACGAGCAT-3′ (unmethylated) (DNA, backbone not given here; FAM label, hairpin)
[2]; read-out: EC50 of SP-1 binding to DNA, TR-FRET assay, binding curve
  EC50: 22 nM
[3]
  EC50: > 1000 nM
[4]
  EC50: > 1000 nM

## CN(N=O)c1cc(O)ccc1O [Dephostatin]
[1]
  dose-response for inhibition of MBD2-MBD binding to methylated DNA (in words): failed to show appreciable inhibition

## ATGCTCGTAGCACTTTTGTGCTACGAGCAT (structured_DNA, 5-methyl-C at C6 and C24 (printed Cme)) [methylated hairpin FAM]
[5]
  apparent K (half saturation): 42.7 nM
